Measured values reported in article PMC7114156 (Antiviral Research, 2009).
Marks after values point to notes of the source that are not given here.

What was measured:
EBV = experiment: Lytic replication of EBV induced by sodium butyrate and PMA in P3HR1 cells; format: cell-based
W12 cells = experiment: mRNA measurement by RT-qPCR in W12 cells; format: cell-based, human; details: W12 cells
Method in brief: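 RNA was taken 0, 24 and 48 h after adding test compound; W12 cells were grown in 75 cm² flasks and washed in chilled PBS. 546 Pathway Set genes were run in quadruplicate by RT-qPCR: 10 μl reactions, primers 900 nM, probes 100 nM final. Ct was normalised to GAPDH, with dCt = Ct(control) − Ct(treated) and a two-sided t-test. Fold change was F = 2^dCt where p ≤ 0.05.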

[1] = 10 nM, 24 h, not significantly different from 1

## O=C(N[C@@H]1CCCc2c1[nH]c1ccc(Cl)cc21)c1ccccn1 [GSK983, N-[(1R)-6-Chloro-2,3,4,9-tetrahydro-1H-carbazol-1-yl]-2-pyridinecarboxamide]
EBV; at concentrations below 1 μM
  Susceptibility of lytic replication of EBV: not susceptible
EBV; below 10 μM, data not shown
  Inhibition of lytic replication of EBV below 10 μM: No significant inhibition
EBV; induced by sodium butyrate and PMA in P3HR1 cells, data not shown
  Inhibition of lytic replication of EBV: did not inhibit
W12 cells
  Expression of IFI6, IFI44 and IRF9: strongly induced
W12 cells; 10 nM, 24 h
  Fold increase due to GSK983, CPT1B mRNA: 2.2 fold
  Fold increase due to GSK983, IFI16 mRNA: 5.2 fold
  Fold increase due to GSK983, IFI44 mRNA: 2.9 fold
  Fold increase due to GSK983, IFIT1 mRNA: 2.6 fold
  Fold increase due to GSK983, ISG15 mRNA: 2.5 fold
  Fold increase due to GSK983, OAS2 mRNA: 2.1 fold
  Fold increase due to GSK983, OASL mRNA: 1.8 fold
  Fold increase due to GSK983, TNFSF10 mRNA: 3.7 fold
W12 cells; [1]
  Fold increase due to GSK983, CCL5 mRNA: 7.9 ^b fold
  Fold increase due to GSK983, COL10A1 mRNA: 0.8 ^b fold
  Fold increase due to GSK983, CSF2 mRNA: 1.5 ^b fold
  Fold increase due to GSK983, DCN mRNA: 1.5 ^b fold
  Fold increase due to GSK983, DMPK mRNA: 0.9 ^b fold
  Fold increase due to GSK983, ERN2 mRNA: 0.7 ^b fold
  Fold increase due to GSK983, FMOD mRNA: 1.0 ^b fold
  Fold increase due to GSK983, IFI6 mRNA: 1.1 ^b fold
  Fold increase due to GSK983, IL6 mRNA: 2.5 ^b fold
  Fold increase due to GSK983, IL8 mRNA: 1.8 ^b fold
  Fold increase due to GSK983, IRF9 mRNA: 1.0 ^b fold
  Fold increase due to GSK983, LIFR mRNA: 2.1 ^b fold
  Fold increase due to GSK983, LRP1 mRNA: 1.2 ^b fold
  Fold increase due to GSK983, NR1H3 mRNA: 0.6 ^b fold
  Fold increase due to GSK983, OAS1 mRNA: 1.1 ^b fold
  Fold increase due to GSK983, SNAP25 mRNA: 1.2 ^b fold
  Fold increase due to GSK983, TLR5 mRNA: 1.9 ^b fold
W12 cells; 10 nM, 48 h
  Fold increase due to GSK983, CCL5 mRNA: 41.5 fold
  Fold increase due to GSK983, CEL mRNA: 14.1 fold
  Fold increase due to GSK983, COL10A1 mRNA: 2.0 fold
  Fold increase due to GSK983, CPT1B mRNA: 2.2 fold
  Fold increase due to GSK983, CSF2 mRNA: 1.7 fold
  Fold increase due to GSK983, DCN mRNA: 2.1 fold
  Fold increase due to GSK983, DMPK mRNA: 2.1 fold
  Fold increase due to GSK983, ERN2 mRNA: 2.6 fold
  Fold increase due to GSK983, FMOD mRNA: 1.5 fold
  Fold increase due to GSK983, IFI6 mRNA: 2.2 fold
  Fold increase due to GSK983, IFI16 mRNA: 1.6 fold
  Fold increase due to GSK983, IFI44 mRNA: 2.7 fold
  Fold increase due to GSK983, IFIT1 mRNA: 2.0 fold
  Fold increase due to GSK983, IL6 mRNA: 1.8 fold
  Fold increase due to GSK983, IL8 mRNA: 1.4 fold
  Fold increase due to GSK983, IRF3 mRNA: 1.3 fold
  Fold increase due to GSK983, ISG15 mRNA: 3.0 fold
  Fold increase due to GSK983, LIFR mRNA: 1.5 fold
  Fold increase due to GSK983, LRP1 mRNA: 3.5 fold
  Fold increase due to GSK983, NR1H3 mRNA: 1.8 fold
  Fold increase due to GSK983, OAS1 mRNA: 1.7 fold
  Fold increase due to GSK983, OAS2 mRNA: 1.8 fold
  Fold increase due to GSK983, OASL mRNA: 2.2 fold
  Fold increase due to GSK983, SNAP25 mRNA: 3.7 fold
  Fold increase due to GSK983, TLR5 mRNA: 1.7 fold
  Fold increase due to GSK983, TNFSF10 mRNA: 1.8 fold
W12 cells; 100 nM, 24 h
  Fold increase due to GSK983, CCL5 mRNA: 3.1 fold
  Fold increase due to GSK983, CEL mRNA: 3.0 fold
  Fold increase due to GSK983, COL10A1 mRNA: 3.6 fold
  Fold increase due to GSK983, CPT1B mRNA: 3.2 fold
  Fold increase due to GSK983, CSF2 mRNA: 3.7 fold
  Fold increase due to GSK983, DCN mRNA: 2.3 fold
